Data: ChEMBL document CHEMBL1146878, “A novel class of AMPA receptor allosteric modulators. Part 1: design, synthesis, and SAR of 3-aryl-4-cyano-5-substituted-heteroaryl-2-carboxylic acid derivatives” (Bioorg Med Chem Lett, 2006)

Legend:
Assay type in all cases: functional, cell-based
Glutamate receptor 4 [1] = biological target: T1, Glutamate receptor 4 (Homo sapiens, UniProt P48058); assay: Activity against human GLUR4 flip expressed in HEK293 cells assessed as glutamate-stimulated calcium influx by FLIPR assay
How it was run: (§1)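 Stably transfected HEK-293 cells expressing homomeric GluR4 (flip or flop splice form) loaded with 8 µM Fluo3-AM for 60 min in HEPES-buffered saline (5 mM CaCl2, 5.5 mM glucose). Compounds from DMSO (0.1–3 µM) co-applied with 100 µM glutamate; calcium influx read by FLIPR. Duplicate 10-point curves; response expressed as % of 100 µM cyclothiazide, EC50 calculated.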

Glutamate receptor 4 [2] = biological target: T1, Glutamate receptor 4; assay: Activity against human GLUR4 flop expressed in HEK293 cells assessed as glutamate-stimulated calcium influx by FLIPR assay; how it was run: as §1
Glutamate receptor 2 [3] = biological target: T2, Glutamate receptor 2 (Homo sapiens, UniProt P42262); assay: Activity against human GLUR2 flop expressed in HEK293 cells assessed as glutamate-stimulated calcium influx by FLIPR assay
Glutamate receptor 2 [4] = biological target: T2, Glutamate receptor 2; assay: Activity against human GLUR2 flip expressed in HEK293 cells assessed as glutamate-stimulated calcium influx by FLIPR assay

T2 sequence (P42262 whole entry): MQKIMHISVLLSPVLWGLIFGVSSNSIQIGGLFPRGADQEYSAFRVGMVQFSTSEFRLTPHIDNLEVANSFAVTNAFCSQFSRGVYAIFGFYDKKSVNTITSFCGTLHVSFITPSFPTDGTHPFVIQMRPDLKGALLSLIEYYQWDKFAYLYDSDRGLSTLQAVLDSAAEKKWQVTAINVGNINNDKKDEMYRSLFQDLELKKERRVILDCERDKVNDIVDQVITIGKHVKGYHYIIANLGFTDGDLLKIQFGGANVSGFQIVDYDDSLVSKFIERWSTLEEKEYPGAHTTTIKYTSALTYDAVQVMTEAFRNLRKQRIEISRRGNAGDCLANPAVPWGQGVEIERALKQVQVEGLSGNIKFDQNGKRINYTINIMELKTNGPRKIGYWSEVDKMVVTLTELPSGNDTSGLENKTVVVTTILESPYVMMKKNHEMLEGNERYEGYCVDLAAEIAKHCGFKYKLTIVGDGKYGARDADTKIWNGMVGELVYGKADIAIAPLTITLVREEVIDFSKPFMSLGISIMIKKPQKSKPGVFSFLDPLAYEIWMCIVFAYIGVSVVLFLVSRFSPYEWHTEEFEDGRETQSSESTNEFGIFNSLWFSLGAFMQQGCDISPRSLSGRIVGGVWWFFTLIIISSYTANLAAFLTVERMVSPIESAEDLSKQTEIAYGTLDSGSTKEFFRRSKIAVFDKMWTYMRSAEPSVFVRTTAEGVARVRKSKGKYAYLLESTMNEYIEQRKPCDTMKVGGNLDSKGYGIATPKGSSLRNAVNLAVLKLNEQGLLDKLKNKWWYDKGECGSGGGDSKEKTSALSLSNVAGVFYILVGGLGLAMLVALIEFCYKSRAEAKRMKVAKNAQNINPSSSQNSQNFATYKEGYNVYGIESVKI
T1 sequence (P48058 whole entry, canonical isoform): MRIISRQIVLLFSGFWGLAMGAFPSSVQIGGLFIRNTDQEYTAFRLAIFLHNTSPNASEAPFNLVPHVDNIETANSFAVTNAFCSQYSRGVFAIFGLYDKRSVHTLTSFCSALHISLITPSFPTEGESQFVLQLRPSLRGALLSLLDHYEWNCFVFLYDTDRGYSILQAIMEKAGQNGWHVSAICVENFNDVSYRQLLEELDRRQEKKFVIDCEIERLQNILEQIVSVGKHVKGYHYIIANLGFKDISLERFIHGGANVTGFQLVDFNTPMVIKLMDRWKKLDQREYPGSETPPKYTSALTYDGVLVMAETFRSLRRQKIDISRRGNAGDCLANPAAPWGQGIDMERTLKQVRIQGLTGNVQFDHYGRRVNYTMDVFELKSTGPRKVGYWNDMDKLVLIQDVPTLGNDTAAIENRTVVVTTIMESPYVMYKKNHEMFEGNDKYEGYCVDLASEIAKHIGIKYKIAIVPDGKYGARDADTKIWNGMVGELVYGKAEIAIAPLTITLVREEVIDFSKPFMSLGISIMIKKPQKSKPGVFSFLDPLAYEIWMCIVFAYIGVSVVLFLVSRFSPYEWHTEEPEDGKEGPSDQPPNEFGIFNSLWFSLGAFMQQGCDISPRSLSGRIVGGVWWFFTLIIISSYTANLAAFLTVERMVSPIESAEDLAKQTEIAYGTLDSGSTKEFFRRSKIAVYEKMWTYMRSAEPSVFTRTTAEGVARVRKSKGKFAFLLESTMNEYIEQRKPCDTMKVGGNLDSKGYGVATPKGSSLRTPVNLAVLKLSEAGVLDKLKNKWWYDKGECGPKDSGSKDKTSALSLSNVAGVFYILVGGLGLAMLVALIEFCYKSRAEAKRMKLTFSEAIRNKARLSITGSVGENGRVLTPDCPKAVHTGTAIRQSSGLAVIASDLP

EC50 (Glutamate receptor 4 [1]) [µM]	EC50 (Glutamate receptor 4 [2]) [µM]	SMILES	EC50 (Glutamate receptor 2 [3]) [µM]	EC50 (Glutamate receptor 2 [4]) [µM]
1.87	> 3	CC(C)Sc1sc(C(=O)O)c(-c2ccc(C(C)(C)C)cc2)c1C#N		
0.273	0.488	CC(C)(C)c1ccc(-c2c(C(=O)O)sc(C(F)(F)F)c2C#N)cc1	0.231	0.078
0.44	> 3	CCSc1sc(C(=O)O)c(-c2ccc(C(C)(C)C)cc2)c1C#N		
1.98	> 3	CSc1oc(C(=O)O)c(-c2ccc(C(C)(C)C)cc2)c1C#N		
0.629	> 3	CC(C)(C)c1ccc(-c2c(C(=O)O)sc(S(C)(=O)=O)c2C#N)cc1	1.81	0.333
0.474	> 3	CN(C)c1sc(C(=O)O)c(-c2ccc(C(C)(C)C)cc2)c1C#N	2.85	0.176
0.795	> 3	CSc1sc(C(=O)O)c(-c2ccc(-c3ccccc3)cc2)c1C#N		
0.489	> 3	C[S+]([O-])c1sc(C(=O)O)c(-c2ccc(C(C)(C)C)cc2)c1C#N (stereo not given)		
1.01	> 3	CC(C)(C)c1ccc(-c2c(C(=O)O)sc(N3CCCC3)c2C#N)cc1	2.43	1.14
2.89	> 3	CCCSc1sc(C(=O)O)c(-c2ccc(C(C)(C)C)cc2)c1C#N		

SMILES	EC50 (Glutamate receptor 4 [1]) [µM]	EC50 (Glutamate receptor 4 [2]) [µM]	EC50 (Glutamate receptor 2 [3]) [µM]	EC50 (Glutamate receptor 2 [4]) [µM]
CC(C)(C)c1ccc(-c2c(C(=O)O)sc(Sc3ccccc3)c2C#N)cc1	> 3	> 3		
CCc1sc(C(=O)O)c(-c2ccc(C(C)(C)C)cc2)c1C#N	0.183	1.22	0.216	0.047
CSc1c(C#N)c(-c2ccc(C(C)(C)C)cc2)c(C(=O)O)n1C	0.554	1.42	0.663	0.684
CCOC(=O)c1sc(SC)c(C#N)c1-c1ccc(C(C)(C)C)cc1	> 3	> 3	> 3	> 3
CC(C)(C)c1ccc(-c2c(C#N)csc2C(=O)O)cc1	> 3	> 3	> 3	> 3
CC(CNS(=O)(=O)C(C)C)c1ccc(-c2ccc(C#N)cc2)cc1 (stereo not given)	0.42	1.06	1.91	0.559
